In ChEMBL document CHEMBL5331128, “Alicyclic Ring Size Variation of 4-Phenyl-2-naphthoic Acid Derivatives as P2Y14 Receptor Antagonists” (J Med Chem, 2023):
The source made the active and inactive calls.

Assays:
[1] = Cmax in CD-1 mouse at 10 mg/kg,po and measured at 1 hrs by LC-MS/MS analysis; type: ADME, organism-based; design: dose 10 mg/kg, time 1 hrs, route po; conditions: in vivo
Summary of the method: (§1)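 Female CD1 mice given double ester/carbamate prodrug by oral gavage. Plasma levels of both prodrug and released parent acid followed over time to give Cmax, t1/2, AUCinf and %F.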

[2] = Oral bioavailability in CD-1 mouse at 10 mg/kg and measured upto 24 hrs by LC-MS/MS analysis; type: ADME, organism-based; conditions: in vivo; summary of the method: as §1
[3] = Prodrug conversion in CD-1 mouse plasma assessed as Cmax of 4-(4-(piperidin-4-yl)phenyl)-7-(4-(trifluoromethyl)phenyl)-2-naphthoic acid at 10 mg/kg,po and measured upto 24 hrs by LC-MS/MS analysis; type: ADME, organism-based; design: dose 10 mg/kg, time < 24 hrs, route po; conditions: in vivo; summary of the method: as §1
[4] = Prodrug conversion in CD-1 mouse plasma assessed as AUC (0 to infinity) of 4-(4-(piperidin-4-yl)phenyl)-7-(4-(trifluoromethyl)phenyl)-2-naphthoic acid at 10 mg/kg,po and measured upto 24 hrs by LC-MS/MS analysis; type: ADME, organism-based; design: time < 24 hrs, dose 10 mg/kg, route po; conditions: in vivo; summary of the method: as §1
[5] = Half life in CD-1 mouse at 10 mg/kg,po and measured upto 24 hrs by LC-MS/MS analysis; type: ADME, organism-based; conditions: in vivo; summary of the method: as §1
[6] = Prodrug conversion in CD-1 mouse plasma assessed as Tmax of 4-(4-(piperidin-4-yl)phenyl)-7-(4-(trifluoromethyl)phenyl)-2-naphthoic acid at 10 mg/kg,po and measured upto 24 hrs by LC-MS/MS analysis; type: ADME, organism-based; conditions: in vivo
Summary of the method: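 Double prodrug of the active acid given by oral gavage to female CD1 mice. Plasma levels of prodrug and released active drug followed over time to establish the conversion course. Peak time read for the active drug.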

Mus musculus [7] = assay: Antiallodynic activity in CCI surgery neuropathic pain Hsd:ICR mouse model assessed as reversal of mechano-allodynia by measuring paw withdrawal threshold at 10 micromol/kg,po and measured upto 6 hrs by von frey test; type: functional, organism-based; conditions: dose 10.0 µmol/kg
Summary of the method: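 CCI neuropathic pain in adult male CD-1 mice. Single oral gavage dose of 10 μmol/kg on day 7 post-surgery. Vehicle 5% DMSO + 10% (Kolliphor HS 15:DMSO 5:95) in 0.5% methylcellulose, 0.2 mL. Von Frey paw withdrawal threshold on both hindpaws. Mean ± SD; two-way ANOVA with Dunnett's test.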

[8] = AUC (0 to infinity) in CD-1 mouse at 10 mg/kg,po and measured upto 24 hrs by LC-MS/MS analysis; type: ADME, organism-based; design: time < 24 hrs, dose 10 mg/kg, route po; conditions: in vivo; summary of the method: as §1
Mus musculus [9] = assay: Antiallodynic activity in CCI surgery neuropathic pain Hsd:ICR mouse model assessed as reversal of mechano-allodynia by measuring paw withdrawal threshold at 10 micromol/kg,ip and measured upto 5 days by von frey test; type: functional, organism-based; conditions: dose 10.0 µmol/kg, time <= 5.0 day
Summary of the method: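 CCI neuropathic pain in adult male Hsd:ICR (CD-1) mice (20–30 g). Single i.p. injection on day 7 after sciatic nerve constriction, at peak pain. Vehicle 10% (Kolliphor HS 15:DMSO 5:95) in saline, 0.2 mL. Paw withdrawal threshold by von Frey filaments on ipsilateral and contralateral hindpaws. Mean ± SD; two-way ANOVA with Dunnett's test versus day 0 and day 7.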

Q: Which Cmax [1] does the source give for CCOC(=O)N1CCC(c2ccc(-c3cc(C(=O)OCC(=O)N(C)C)cc4cc(-c5ccc(C(F)(F)F)cc5)ccc34)cc2)CC1 here?
A: 2000 ng/mL

Q: And the bioavailability [2]?
A: 6.9%

Q: What about the Cmax [3] of the same compound?
A: 33 ng/mL

Q: And the AUC [4]?
A: 515 ng·h/mL

Q: What about the t1/2 [5] of the same compound?
A: 1.45 h

Q: And the Tmax [6]?
A: 7 h

Q: And the Activity (Mus musculus [7])?
A: Active

Q: What about the AUC(0-inf) [8] of the same compound?
A: 1780 ng·h/mL

Q: What about the Activity (Mus musculus [9]) of the same compound?
A: Active
